# Screening results deposited in PubChem BioAssay by several laboratories.
# Only some compounds are listed: those with a hit (about 0.85% of all), similar ones and a draw of the others.
# OXTR agonist = agonists of human oxytocin receptor; P30559; CHO-OTR cells, Fluo-8 calcium fluorescence; normalized: DMSO 0%, oxytocin 100%; activation, % at 3 µM; 320,000 tested, 0.32% active;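 active = activation above the mean of all tested compounds plus 3 SD, cutoff set per screening run, cut at about 20% in these data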;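 note: peak over basal fluorescence ratio from a 100 s FLIPR kinetic read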
# CRFBP-R2 agonist = CRF-BP/CRF-R2 complex agonism; HEK293 CRF-R2/CRF-BP, calcium dye fluorescence (FLIPR); percent of saturating CRF peptide response; activation, % at 13.2 µM; 350,000 tested, 0.46% active;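 active = activation of at least 50%, plus an integration ratio under a set limit after plate pattern correction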;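 note: plate controls were neutral control wells without compound for no effect and CRF at EC100 for full effect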
# OXTR potentiate = potentiates the human oxytocin receptor response | P30559 | CHO-OTR cells, Fluo-8 calcium fluorescence, potentiator mode; 0% = oxytocin EC15, 100% = EC100 | activation, % at 3 µM | 320,000 tested, 0.061% active | AID 2445;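 active = activation above that plate's cutoff, the mean activation of tested compounds plus 3 SD, cut at about 6.6% in these data, passing the limit was not always enough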;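 note: 100% uses oxytocin at 75 nM as the full agonist control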
#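 Material: CHO-OTR cells, human receptor; compound dosing: single dose, 3.0 µM nominal final compound concentration; schedule: 6 min compound pre-incubation at room temperature, 100 s kinetic read; measured by: kinetic Fluo-8 calcium fluorescence; read-out basis: % activation vs EC15 and EC100 oxytocin; controls: EC15 oxytocin alone as 0%, 75 nM oxytocin as 100%; replicates: singlicate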
# TRPN1 ag = zebrafish TRPN1 (NompC) channel agonism | 220,000 tested, 0.18% active | activation, % at 3 µM | HEK293 zebrafish TRPN1-YFP, Fluo-8 calcium fluorescence; 100% = response to 87 µM carbachol;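 active = activation above its plate's cutoff, the mean activation of test wells on that plate plus 3 SD, cut at about 19% in these data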;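 note: 0% = DMSO alone and 100% = 87 µM carbachol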
#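 Material – zebrafish TRPN1-YFP in HEK293 cells · Doses – 3 µM single point · Schedule – dye 1 h 37 °C plus 30 min RT · Signal – Fluo-8 calcium fluorescence, excitation 470-495 nm, emission 515-575 nm · Read-out – % activation versus carbachol response · Control set – carbachol high, DMSO low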
# TRPML3 ag = human mucolipin-3 channel agonism | 220,000 tested, 0.29% active | activation, % at 3 µM | AID 1448 | Q8TDD5 | HEK293 TRPML3-YFP, Fluo-8 calcium fluorescence; 100% = the carbachol control signal;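 active = activation above its plate's cutoff, the mean activation of the plate's test wells plus 3 SD, cut at about 12% in these data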;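 note: 0% = DMSO only wells and 100% = carbachol wells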
#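 Material: TRPML3-YFP stable HEK293 cells | Dosing: One concentration, 3 µM nominal, 0.3% DMSO | Timing: 125 s total fluorescence read per well | Technique: Fluo-8 calcium dye fluorescence, ex 470-495, em 515-575 nm | Measure: Percent activation from peak-to-basal fluorescence ratio, scaled between DMSO and carbachol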
# V1R ag counter = activates human V1a receptor in oxytocin agonist counter-screen; AID 2797; 320,000 tested, 0.25% active; CHO-V1R cells, Fluo-8 calcium fluorescence, agonist mode; 0% DMSO, 100% 3 nM vasopressin; P37288; activation, % at 3 µM;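 active = activation above the mean activation of all tested compounds plus 3 SD, per screening run, cut at about 20% in these data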;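 note: signal is peak over basal fluorescence ratio across a 100 second FLIPR read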
# Target sequence (P37288 whole entry, looked up): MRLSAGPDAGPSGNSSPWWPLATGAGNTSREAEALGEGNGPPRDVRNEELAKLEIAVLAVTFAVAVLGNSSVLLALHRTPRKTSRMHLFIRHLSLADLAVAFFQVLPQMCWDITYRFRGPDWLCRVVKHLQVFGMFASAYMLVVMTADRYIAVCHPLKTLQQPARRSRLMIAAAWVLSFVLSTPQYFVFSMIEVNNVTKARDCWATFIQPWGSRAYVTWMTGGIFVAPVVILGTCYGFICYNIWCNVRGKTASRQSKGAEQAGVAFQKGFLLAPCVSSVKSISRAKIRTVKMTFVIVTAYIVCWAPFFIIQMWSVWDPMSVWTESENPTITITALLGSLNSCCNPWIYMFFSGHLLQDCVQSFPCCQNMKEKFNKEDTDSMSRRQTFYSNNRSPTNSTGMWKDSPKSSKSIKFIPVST
# Numbers without * were called inactive; · = not tested or not shown.
SMILES,OXTR agonist,CRFBP-R2 agonist,OXTR potentiate,TRPN1 ag,TRPML3 ag,V1R ag counter
COc1cc(C(=O)N(Cc2ccccc2)c2cccc(C)c2)ccc1OCC(=O)N1CCOCC1,·,0,·,·,·,·
CC(=O)Nc1ccc(OCC(O)Cn2c3ccccc3c3ccccc32)cc1 (configuration not stated),17,5,-16,8,3,20
COc1ccc(N2C(=O)C(F)(F)C2c2cccc(F)c2)cc1 (configuration not stated),-2,1,-12,-1,3,1
CN(C(=O)c1ccc(NC(=O)Cc2cccc([N+](=O)[O-])c2)cc1)C1CC1,1,-2,-7,·,·,1
CCCCCCc1cc2cc(-c3nnc(-c4cc(OC)c(OC)c(OC)c4)o3)c(=O)oc2cc1O,3,99*,-1,0,1,2
CCC(C)(C)C(=O)Nc1ncc(S(=O)(=O)c2ccc([N+](=O)[O-])cc2)s1,33*,40,-23,12,11,22*
CCCCn1c(=NC(C)=O)c(C#N)cc2c(=O)n3cccc(C)c3nc21,0,2,-3,·,·,-1
COc1ccc(C2(C)NC(=O)N(CC(=O)c3cc(C)n(C4CC4)c3C)C2=O)cc1 (configuration not stated),49*,100*,-16,·,·,45*
COc1cccc(OC)c1C(=O)N1CCN(C(=O)c2ccc(-c3ccccc3)cc2)CC1,3,-1,-6,·,·,9
CN1CCC/C1=C/C=C1\SC(=S)NC1=O,46*,149*,-12,11,10,24*
CCOC(=O)c1c(NC(=O)C(C)Sc2cccc[n+]2[O-])sc2c1CCN(Cc1ccccc1)C2 (configuration not stated),-2,51*,-1,2,1,1
O=C(O)c1ccccc1-c1c2cc(I)c(=O)c(I)c-2oc2c(I)c(O)c(I)cc12,232*,243*,-12,·,·,205*
Cc1ccc(SCC(=O)OCC(=O)N(C)CC(=O)Nc2ccc(F)cc2)cc1C,24*,9,-16,·,·,23*
O=C(c1ccc(NC(=S)NCc2ccc(Cl)cc2)cc1)N1CCCCC1,21*,7,-12,2,1,21*
CC1=CN2C(=N)/C(=C/c3ccco3)C(=O)N=C2S1,-1,-4,-11,0,1,0
Cc1ccc(-c2sc(-c3ccccc3)nc2CC(=O)Nc2ccccc2F)cc1,-1,128*,-5,2,1,1
CC1CCCC(NC(=O)CN2C(=O)NC(c3ccccc3)(c3ccccc3)C2=O)C1C (configuration not stated),·,-2,·,·,·,·
O=C(Nc1nnc(-c2ccc(F)cc2)o1)c1cccc([N+](=O)[O-])c1,14,38,-14,0,1,8
CCCCNc1cc(C)nc(NCc2ccccc2)n1,30*,-2,-34,6,3,27*
CCCCCCn1c(=O)[nH]c2nc3cc(N)ccc3nc2c1=O,96*,275*,-12,37*,46*,74*
COc1ccccc1NS(=O)(=O)c1cc(C(=O)NCc2ccncc2)ccc1C,0,-3,-16,·,·,0
CC(=O)Nc1cccc(NC(=O)Cc2nc(-c3ccccc3)sc2-c2ccc(C)cc2)c1,0,0,-13,0,1,0
Cc1c(NC(=O)CSc2nnc(-c3ccncc3)n2C)c(=O)n(-c2ccccc2)n1C,·,-1,·,·,·,·
O=C1NC(C2CC3C=CC2C3)Nc2ccccc21 (configuration not stated),·,-1,·,·,·,·
CCN(CC)c1nc(C=Cc2ccc(N(C)C)cc2)c2nccnc2n1,·,215*,·,·,·,·
SMILES,OXTR agonist,CRFBP-R2 agonist,OXTR potentiate,TRPN1 ag,TRPML3 ag,V1R ag counter
C[C@H](CO)N1C[C@H](C)[C@@H](CN(C)C(=O)c2ccc3c(c2)OCO3)Oc2cc(/C=C/c3ccccc3)ccc2S1(=O)=O,·,1,·,·,·,·
O=C(Nc1nnc(-c2ccc(Cl)cc2)o1)c1nc2ccccc2s1,5,187*,-7,0,0,6
CCN(CC)S(=O)(=O)c1ccc(C(=O)OCCN2C(=O)c3cccc4c(N5CCOCC5)ccc(c34)C2=O)cc1,1,184*,4,2,2,3
C/C(=C1/C(=O)N(c2ccc([N+](=O)[O-])cc2)N=C1c1ccccc1)N(C)C,54*,·,-13,31*,3,62*
COc1ccc(-c2nnc(SCC(=O)NC3CCCCC3)n2N)cc1,·,0,·,·,·,·
O=C(NCc1ccco1)c1cccc2c1C(=O)c1ccc(N3CCC(Cc4ccccc4)CC3)cc1S2(=O)=O,15,62*,-10,·,·,13
CN(C(=O)c1ccc(NC(=O)Cc2ccc([N+](=O)[O-])cc2)cc1)C1CC1,38*,37,-9,·,·,30*
CC(C)(CNC(=O)c1cccc(F)c1)CNC(=O)c1cccc(F)c1,1,0,-5,·,·,1
CCCN1C(=O)/C(=C/c2c(NCCCOCC)nc3c(C)cccn3c2=O)SC1=S,·,113*,·,2,1,·
O=C(O)c1ccccc1C(=O)Nc1ccc(Oc2cccc3ccccc23)cc1,·,126*,·,1,1,·
O=C(O)c1ccc(-c2ccc(/C=N/Nc3ccc([N+](=O)[O-])cc3)o2)cc1,51*,155*,-33,39*,24*,65*
CC(C)c1onc(C(=O)Nc2ccc3c(c2)OCO3)c1[N+](=O)[O-],0,0,-3,·,·,2
COc1cc(NC(=O)C2CCCN2S(=O)(=O)c2ccc3c(c2)CC(C)N3C(C)=O)cc(OC)c1 (configuration not stated),1,-5,-7,·,·,2
O=c1cc(O)c2ccc(O)cc2o1,0,4,-2,-2,0,0
Clc1ccc(CSCCc2ccncc2)cc1,0,0,-16,-1,-1,1
COc1cc(OC)cc(N(C(=O)CNC(=O)c2cccs2)C(C(=O)NCC2CCCO2)c2ccc(OC)c(OC)c2)c1 (configuration not stated),1,53*,-9,0,1,1
O=C(COC(=O)c1ccccc1NC(=O)c1ccco1)NC1CCCCC1,-1,-1,-15,0,0,0
Cc1ccc2oc(=O)n(Cc3ccccc3)c2c1,-2,1,-13,·,·,-1
CCCCCCc1cc2cc(-c3nnc(-c4ccccc4O)o3)c(=O)oc2cc1O,11,232*,-4,5,2,7
